# Bioassay records deposited in PubChem by Broad Institute.
# DENV2 CPE = inhibitors of DENV2 cytopathic effect; DENV2-infected cells, cytopathic effect rescue, plate reader; CPE inhibition, % at 9.99 µM; 1.7% of 350,000 active; AID 651640; in the data active = CPE inhibition above about 20%, passing the limit was not always enough; tested in BHK-21 cells;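 also: 0% = median of neutral control wells and 100% = median of positive control wells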
# SIRT5 inh = blocks human SIRT5 desuccinylation of peptide; inhibition, % at 15 µM; Purified SirT5, succinyl-peptide AMC, trypsin-coupled fluorescence; Q9NXA8; 1.1% of 330,000 active; in the data active = inhibition above about 15%
# E-sel inducer = induces E-selectin expression in human endothelial cells. P16581. HUVEC E-selectin immunofluorescence imaging; normalized: neutral wells 0, TNF-alpha wells 100. activation, % at 7.58 µM. 0.37% of 260,000 active;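 active = mean E-selectin-positive cell signal at least 10% of the positive control, reached in at least 60% of replicates, without over 20% cell loss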
#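 Assay system: HUVEC primary endothelial cells. Input: 3,000 HUVEC seeded per well. Doses: one compound dose added by pin transfer. Read-out basis: % PE-positive cells. Benchmarks: TNF-alpha high, DMSO low. Detection: immunofluorescence imaging. Buffer or medium: EGM-2, gelatin.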
# Active calls of the source: *; u = inconclusive; x = no result shown. Shown are actives, neighbours in structure and some others; about 2.8% of the full set was active somewhere.
SMILES,DENV2 CPE,SIRT5 inh,E-sel inducer
COc1cccc(CNC(=O)C2CCCN(c3cnccn3)C2)c1 (stereo not drawn),-5,3,4
C[C@@H]1CN([C@@H](C)CO)C(=O)c2cc(NS(=O)(=O)c3ccc(F)cc3)ccc2O[C@@H](C)CCCCO[C@H]1CN(C)C(=O)c1ccncc1,3,1,0
C[C@@H]1CCCCO[C@H](CN(C)C(=O)CCCN(C)C)[C@@H](C)CN([C@H](C)CO)C(=O)c2cc(NC(=O)Nc3ccc(F)cc3)ccc2O1,37*,3,0
CN(CC(=O)Nc1cccc2ccccc12)C(=O)c1ccc(NC(=O)CC#N)cc1,-3,-1,0
CCCC(=O)Nc1ccc2c(c1)OC[C@@H](C)N(C)C[C@@H](C)[C@H](OC)CN(C)C2=O,-11,-1,1
C[C@H]1CN([C@@H](C)CO)C(=O)Cc2cc(NC(=O)C3CC3)ccc2O[C@H]1CN(C)Cc1ccc2c(c1)OCO2,13,-1,-12
COC(=O)C[C@@H]1C[C@H]2c3cc(NC(=O)Cc4ccncc4)ccc3O[C@H]2[C@H](CO)O1,8,15*,0
Cc1noc(C)c1NC(=O)Nc1ccc2c(c1)C(=O)N([C@@H](C)CO)C[C@H](C)[C@H](CN(C)S(=O)(=O)c1ccc(F)cc1)OCCCC[C@@H](C)O2,-3,1,0
CNC(=O)C[C@@H]1CC[C@@H]2[C@H](COc3ccc(NC(=O)Nc4cc(C)cc(C)c4)cc3C(=O)N2C)O1,3,-3,0
COCC(=O)N(C)C[C@@H]1Oc2ncc(C#Cc3cccnc3)cc2C(=O)N([C@H](C)CO)C[C@@H]1C,14,1,1
CN1c2ccc(Cl)cc2C(=O)NC1c1ccc([N+](=O)[O-])s1 (stereo not drawn),45*,3,x
COc1ccc(S(=O)(=O)N(C)C[C@H]2OCCCC[C@H](C)Oc3ccc(NS(C)(=O)=O)cc3C(=O)N([C@H](C)CO)C[C@@H]2C)cc1,20*,-7,0
O=C(NCCN1CCOCC1)c1ccc2c(c1)N(Cc1ccc(F)cc1)C(=O)CS2,64*,1,-1
O=C(CC1CC1)N1CC2(C1)[C@H](c1ccccc1)[C@@H](CO)N2Cc1ccc(F)cc1,3,1,0
C[C@@H]1CN([C@@H](C)CO)C(=O)Cc2cc(NC(=O)Cn3cnnn3)ccc2O[C@H]1CN(C)C(=O)Nc1ccc(C(F)(F)F)cc1,1,4,415*
C[C@@H]1CN([C@H](C)CO)C(=O)c2cc(NC(=O)Nc3ccccc3)ccc2O[C@@H](C)CCCCO[C@H]1CN(C)S(=O)(=O)c1cn(C)cn1,-2,-9,0
CC(C)NC(=O)NCC[C@H]1CC[C@@H](NS(=O)(=O)c2ccccc2)[C@H](CO)O1,u,-2,0
O=C(NC1CCCC1)N1CCCCN2[C@H](CO)[C@@H](c3ccc(-c4cncnc4)cc3)[C@H]2C1,-4,5,0
Brc1ccc(-c2noc3c2-c2nc(-c4ccccc4)sc2CC3)cc1,129*,x,0
COc1cccc(C(=O)N2C[C@H]3[C@@H](c4ccccc42)[C@H](CO)N3C(C)=O)c1,-1,2,0
C[C@H]1CN([C@@H](C)CO)S(=O)(=O)c2ccc(-c3cccc(C#N)c3)cc2O[C@H]1CN(C)C(=O)c1ccc(F)cc1,-9,0,0
CC(CCc1ccc(O)cc1)NC(c1ccccc1)c1ccc(Cl)cc1 (stereo not drawn),55*,x,x
CCC(C)[C@H]1CNCCN1CCc1cc(C(F)(F)F)cc(C(F)(F)F)c1 (stereo partly drawn),44*,x,0
COc1ccc(NC(=S)NC(=O)/C=C/c2ccccc2)cc1,38*,1,-1
CC(=O)N1C[C@@H]2[C@H](c3ccccc31)[C@H](CO)N2C(=O)c1ccc(F)cc1,-1,-1,0
SMILES,DENV2 CPE,SIRT5 inh,E-sel inducer
COc1ccc(Nc2cc(C)c3cc([N+](=O)[O-])ccc3n2)cc1,28*,-5,0
COc1ccc(NC(=O)N(C)C[C@H]2Oc3c(cccc3N(C)C)C(=O)N([C@H](C)CO)C[C@H]2C)cc1,-3,0,x
C[C@H](CO)N1C[C@H](C)[C@@H](CN(C)Cc2ccccc2C(F)(F)F)OCc2ccccc2-c2c(n(C)c3ccccc23)C1=O,-1,-2,6
CO[C@@H]1CN(C)C(=O)c2cc(NC(=O)NC(C)C)ccc2OC[C@H](C)N(Cc2ccccn2)C[C@H]1C,-2,-5,0
Cc1cc2ccccn2c1C(=S)NC(=O)c1ccccc1,-4,0,x
C[C@H](CO)N1C[C@H](C)[C@H](CN(C)S(=O)(=O)c2ccc(Cl)cc2)Oc2c(NS(=O)(=O)c3cn(C)cn3)cccc2C1=O,-4,6,0
O=C1C=CC(=O)N1Cc1ccccn1,9,21*,-2
C[C@@H]1CN([C@@H](C)CO)C(=O)c2cc(NS(=O)(=O)c3cccs3)ccc2O[C@@H](C)CCCCO[C@@H]1CN(C)C(=O)CCCN(C)C,46*,-1,0
O=C(c1ccc2c(c1)OCO2)N1CC(=O)N2[C@H](CO)[C@@H](c3ccc(C#Cc4ccccc4)cc3)[C@@H]2C1,u,2,1
Cn1c(=O)oc2cc(S(=O)(=O)N3CCCC(C(=O)NCCN4CCOCC4)C3)ccc21 (stereo not drawn),83*,0,0
C[C@H]1CN([C@@H](C)CO)C(=O)c2cccc(NC(=O)C3CCCCC3)c2O[C@@H]1CN(C)C(=O)Nc1ccc(C(F)(F)F)cc1,-6,-3,1
C[C@@H]1CN([C@H](C)CO)C(=O)c2cc(NC(=O)Cn3cnnn3)ccc2O[C@@H]1CN(C)C,-6,-2,x
